Laboratory results reported in ChEMBL document CHEMBL4414620, “Structurally Modified Cyclopenta[b]benzofuran Analogues Isolated from Aglaia perviridis” (J Nat Prod, 2019).

Legend:
HT-29 = test: Antiproliferative activity against human HT-29 cells incubated for 72 hrs by SRB assay; type: functional, cell-based; conditions: HT-29, 72 h
In short: (§1)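 Purified isolates were screened for cytotoxicity against HT-29 and PC-3 human cancer cells, with paclitaxel as the positive control for both lines.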

PC-3 = test: Antiproliferative activity against human PC3 cells incubated for 72 hrs by SRB assay; type: functional, cell-based; conditions: PC-3, 72 h; in short: as §1

SMILES | IC50 (HT-29) [µM] | IC50 (PC-3) [µM]
COc1ccc([C@@]23Oc4cc5c(c(OC)c4[C@]2(O)[C@H](O)[C@H](C(N)=O)[C@H]3c2ccccc2)[C@@H]2OC[C@H]([C@H](O)CO)O[C@@H]2O5)cc1 | > 10 | > 10
COc1ccc([C@@]23Oc4cc5c(c(OC)c4[C@]2(O)[C@H](O)[C@H](C(N)=O)[C@H]3c2ccccc2)[C@@H]2OC[C@H]([C@@H](O)CO)O[C@@H]2O5)cc1 | > 10 | > 10
COc1ccc([C@@]23Oc4cc5c(c(OC)c4[C@]2(O)[C@H](O)[C@H](C(N)=O)[C@H]3c2ccccc2)[C@H]2OC[C@H]([C@@H](O)CO)O[C@H]2O5)cc1 | > 10 | > 10
COc1ccc([C@@]23Oc4cc5c(c(OC)c4[C@]2(O)[C@H](O)[C@H](C(N)=O)[C@H]3c2ccccc2)[C@H]2OC[C@H]([C@H](O)CO)O[C@H]2O5)cc1 | > 10 | > 10
COc1ccc([C@@]23Oc4cc(O[C@@H]5O[C@@H]([C@@H](O)CO)COC5O)cc(OC)c4[C@]2(O)[C@H](O)[C@H](C(N)=O)[C@H]3c2ccccc2)cc1 (mixture of isomers) | 2.3 | 2.3
